Experimental data: ChEMBL document CHEMBL4052824, “Interfering with HuR-RNA Interaction: Design, Synthesis and Biological Characterization of Tanshinone Mimics as Novel, Effective HuR Inhibitors” (J Med Chem, 2018)
The source made the active and inactive calls. No cut-off for these calls is given here.

Key:
ELAV-like protein 1 [1] = target: T1, ELAV-like protein 1 (Homo sapiens, UniProt Q15717); test: Binding affinity to human full length recombinant HuR expressed in Escherichia coli […] assessed as inhibition of interaction with 5'-DY681-labeled AU-rich RNA probe at 5 uM after 30 mins by REMSA
How it was run: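 Non-denaturing, non-cross-linked REMSA: full-length recombinant His-tagged HuR (E. coli-expressed) in at least 10-fold excess incubated 30 min with 75 fmol 5′-DY681-labeled AU-rich RNA probe plus DMSO or compound at 5 μM; reduction of shifted probe band scored qualitatively.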

ELAV-like protein 1 [2] = target: T1, ELAV-like protein 1; test: Binding affinity to human full length recombinant His-tagged HuR expressed in Escherichia coli […] assessed as inhibition of interaction with single-strand Bi-AU RNA probe by AlphaScreen assay
PANC-1 [3] = test: Cytotoxicity against human PANC1 cells assessed as decrease in cell viability after 72 hrs by OZBlue assay; conditions: PANC-1, 72 h
MDA-MB-231 [4] = test: Cytotoxicity against human MDA-MB-231 cells assessed as decrease in cell viability after 72 hrs by OZBlue assay; conditions: MDA-MB-231, 72 h
ELAV-like protein 1 [5] = target: T1, ELAV-like protein 1; test: Change in HuR localization from nucleus to cytoplasm in human MCF7 cells at 1 uM after 3 hrs by DAPI staining-based immunofluorescence method; assay type: cell-based
How it was run: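 MCF7 cells, 8.000/well, treated 3 h alongside DMSO control, then fixed in 3.7% PFA for 15 min at RT. Permeabilised 10 min (200 mM sucrose, 0.2% Triton X-100) and blocked 15 min in 2% BSA. Stained with anti-HuR (1:250), Alexa 594 secondary (1:500) and DAPI (1.5 μg/mL). Imaged at 40×, 13 fields/well. Read-out: nuclear/cytoplasmic HuR ratio, mean of single cells per well.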

MCF7 [6] = test: Cytotoxicity against human MCF7 cells assessed as decrease in cell viability after 72 hrs by OZBlue assay; conditions: MCF7, 72 h
MCF7 [7] = test: Downregulation of RPLP0 mRNA expression in human MCF7 cells at 5 uM after 6 hrs by qRT-PCR method; assay type: functional, cell-based
How it was run: (§1)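 MCF7 cells treated with 5 μM compound or DMSO for 6 h. Total RNA extracted, transcript levels measured by qRT-PCR and normalized to RNA18s. Biological triplicate, mean ± SD, t test versus control.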

MDA-MB-231 [8] = test: Antimigratory activity in human MDA-MB-231 cells at 5 to 20 uM after 24 to 48 hrs by scratch assay; assay type: functional, cell-based
How it was run: (§2)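 Scratch assay: monolayers in DMEM with 10% FBS wounded with a pipette tip, then treated with DMSO or compound; the same field imaged at 0, 24 and 48 h at 5× magnification and residual open wound area measured. Student t test.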

PANC-1 [9] = test: Antimigratory activity in human PANC1 cells at 5 to 20 uM after 24 to 48 hrs by scratch assay; assay type: functional, cell-based; how it was run: as §2
[10] = Binding affinity to TNF AU-rich elements (unknown origin) at 10 uM by CD spectroscopic method
How it was run: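 Circular dichroism of TNF-ARE RNA (10 μM final) with compound (10 μM) in 10 mM sodium phosphate, pH 7.3. Spectra were recorded at 240–350 nm and 100 nm/min. The spectrum of compound alone (10 μM) in the same buffer was subtracted, and Δε was plotted to judge any change in RNA conformation.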

MCF7 [11] = test: Downregulation of HPRT1 mRNA expression in human MCF7 cells at 5 uM after 6 hrs by qRT-PCR method; assay type: functional, cell-based; how it was run: as §1
[12] = Binding affinity to 5'-DY681-labeled AU-rich RNA probe (unknown origin) at 5 uM after 30 mins by REMSA
How it was run: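 Non-denaturing, non-cross-linked gel-shift assay: 75 fmol of 5′-DY681-labeled AU-rich RNA probe incubated 30 min with compound at 5 μM, with DMSO as control. The probe was read by its fluorescent label to detect a shift or loss of the free RNA band.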

T1 sequence (Q15717 whole entry): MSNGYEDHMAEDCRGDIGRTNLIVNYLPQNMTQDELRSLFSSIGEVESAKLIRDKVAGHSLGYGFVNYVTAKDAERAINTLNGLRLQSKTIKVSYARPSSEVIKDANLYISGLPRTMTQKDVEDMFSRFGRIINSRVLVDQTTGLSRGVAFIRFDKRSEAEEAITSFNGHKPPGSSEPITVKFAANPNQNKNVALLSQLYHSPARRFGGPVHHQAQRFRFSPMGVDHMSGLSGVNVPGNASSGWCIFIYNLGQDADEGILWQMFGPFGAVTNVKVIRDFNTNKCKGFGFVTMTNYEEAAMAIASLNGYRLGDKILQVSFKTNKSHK

Structure (SMILES) | Ki (ELAV-like protein 1 [2]) | IC50 (PANC-1 [3]) | IC50 (MDA-MB-231 [4]) | IC50 (MCF7 [6]) | other results
O=C(O)Cc1ccc(SC2=CC(=O)C(=O)c3c(-c4ccccc4)cn(S(=O)(=O)c4ccccc4)c32)cc1 |  |  |  |  | inhibition (ELAV-like protein 1 [1]): Active
O=C1C=C(c2ccc([N+](=O)[O-])cc2)c2c(c(-c3ccccc3)cn2S(=O)(=O)c2ccccc2)C1=O | > 0.1 µM |  |  |  | 
Cc1cccc2c3c(ccc12)C1=C(C(=O)C3=O)[C@@H](C)CO1 [DIHYDROTANSHINONE I] | 0.05 µM | 2.91 µM | 8.99 µM | 3.73 µM | Activity (ELAV-like protein 1 [5]): inactive
CN(C)c1ccc(-c2cn(S(=O)(=O)c3ccccc3)c3c2C(=O)C(=O)C=C3)cc1 | > 0.1 µM |  |  |  | 
COc1ccc(SC2=CC(=O)C(=O)c3c(-c4ccccc4)cn(S(=O)(=O)c4ccccc4)c32)cc1 |  | 13.6 µM | 14.3 µM | 23.5 µM | 
CC1=CC(=O)C(=O)c2c(-c3ccccc3)cn(S(=O)(=O)c3ccccc3)c21 | > 0.2 µM |  |  |  | 
O=C1C=C(c2ccccc2)c2c(c(-c3ccccc3)cn2S(=O)(=O)c2ccccc2)C1=O | > 0.1 µM |  |  |  | 
Cc1ccccc1-c1cn(S(=O)(=O)c2ccccc2)c2c1C(=O)C(=O)C=C2 |  | 25.9 µM | 47.2 µM | 58.5 µM | inhibition (ELAV-like protein 1 [1]): Active
COc1cccc(-c2cn(S(=O)(=O)c3ccccc3)c3c2C(=O)C(=O)C=C3)c1 | > 0.2 µM |  |  |  | 
O=C1C=Cc2c(c(-c3ccccc3)cn2S(=O)(=O)c2ccccc2)C1=O |  | 26.5 µM | 24.2 µM | 32.7 µM | Activity (MCF7 [7]): inactive; Activity (MDA-MB-231 [8]): Active; Activity (PANC-1 [9]): Active; Activity [10]: inactive; Activity (MCF7 [11]): inactive; Activity [12]: inactive
COc1ccc(-c2cn(S(=O)(=O)c3ccccc3)c3c2C(=O)C(=O)C=C3)cc1 | > 0.2 µM |  |  |  | 
O=C1C=Cc2c(c(-c3ccccc3)cn2S(=O)(=O)c2ccc([N+](=O)[O-])cc2)C1=O |  |  |  |  | inhibition (ELAV-like protein 1 [1]): Active
O=C1C=Cc2c(c(-c3ccccc3)cn2S(=O)(=O)c2cccc([N+](=O)[O-])c2)C1=O | > 0.1 µM |  |  |  | 
O=C1C(=O)c2c(-c3ccccc3)cn(S(=O)(=O)c3ccccc3)c2C2=C1C1C=CC2CC1 (stereo unspecified) | > 0.3 µM |  |  |  | 
O=C1C=C(Sc2ccccc2)c2c(c(-c3ccccc3)cn2S(=O)(=O)c2ccccc2)C1=O |  | 24.9 µM | 23.8 µM | 28.7 µM | inhibition (ELAV-like protein 1 [1]): Active
O=C1C=Cc2c(c(-c3ccccc3)cn2S(=O)(=O)c2cccc(F)c2)C1=O | > 0.1 µM |  |  |  | 
